{"source": "ChEMBL document CHEMBL1150790", "about": "“Biochemical characterization of PER-2 and genetic environment of blaPER-2” (Antimicrob Agents Chemother, 2007)", "key": {"Escherichia coli [1]": {"system": "Escherichia coli", "assay": "Antimicrobial activity against Escherichia coli CAG12177 by agar dilution method", "format": "functional", "summary_of_the_method": "(§1)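 MICs were determined by agar dilution following CLSI guidelines, with inoculum applied by a Steers multipoint inoculator.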"}, "Escherichia coli [2]": {"system": "Escherichia coli", "assay": "Antimicrobial activity against Escherichia coli 33587-TC9 by agar dilution method", "format": "functional", "summary_of_the_method": "as §1"}, "[3]": {"target": "T1, PER-2 beta-lactamase (Citrobacter freundii) (UniProt A2RP81)", "T1 sequence (whole entry)": "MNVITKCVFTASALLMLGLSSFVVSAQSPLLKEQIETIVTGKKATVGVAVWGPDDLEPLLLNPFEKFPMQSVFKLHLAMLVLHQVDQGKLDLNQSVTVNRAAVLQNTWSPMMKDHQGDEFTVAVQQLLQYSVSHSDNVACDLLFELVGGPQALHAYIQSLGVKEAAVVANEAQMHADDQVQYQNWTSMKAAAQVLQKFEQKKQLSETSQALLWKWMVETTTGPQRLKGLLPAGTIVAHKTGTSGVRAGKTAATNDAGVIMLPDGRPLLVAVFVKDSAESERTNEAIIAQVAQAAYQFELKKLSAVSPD", "assay": "Ratio of Kcat to Km of Citrobacter freundii PER2 beta lactamase relative to cephalothin", "summary_of_the_method": "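Purified recombinant PER-2 (E. coli BL21(DE3) expression, Q-Sepharose purification) was assayed spectrophotometrically at 30°C in 500 μl. kcat and Km came from initial steady-state rates.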"}, "Citrobacter freundii": {"system": "Citrobacter freundii", "assay": "Antimicrobial activity against Citrobacter freundii 33587 isolate by agar dilution method", "format": "functional", "summary_of_the_method": "as §1"}, "PER-2 beta-lactamase": {"target": "T2, PER-2 beta-lactamase (Citrobacter freundii, UniProt A2RP81)", "T2 sequence (A2RP81 whole entry)": "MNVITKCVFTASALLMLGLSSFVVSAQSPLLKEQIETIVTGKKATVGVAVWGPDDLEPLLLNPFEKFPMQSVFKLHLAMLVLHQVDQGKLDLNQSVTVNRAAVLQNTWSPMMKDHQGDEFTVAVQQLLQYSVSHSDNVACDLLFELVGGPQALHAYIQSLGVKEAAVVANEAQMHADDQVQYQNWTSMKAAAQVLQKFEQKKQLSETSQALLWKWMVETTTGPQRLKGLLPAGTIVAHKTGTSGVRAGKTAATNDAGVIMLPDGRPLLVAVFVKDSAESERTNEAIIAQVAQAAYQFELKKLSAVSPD", "assay": "Inhibition of Citrobacter freundii PER2 beta lactamase", "summary_of_the_method": "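Purified recombinant PER-2 was incubated with the drug plus 100 μM nitrocefin as reporter substrate in 500 μl at 30°C. Residual enzyme activity was read spectrophotometrically. Apparent Km values were derived as competitive inhibitor constants (Ki).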"}, "Alcaligenes faecalis [4]": {"system": "Alcaligenes faecalis", "assay": "Ratio of Kcat to Km of Alcaligenes faecalis PER2 beta lactamase", "summary_of_the_method": "(§2)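 Purified recombinant PER-2 (expressed in E. coli BL21(DE3) from pET28a(+), IPTG-induced, Q-Sepharose purified). β-Lactam hydrolysis was followed spectrophotometrically at 30°C. For good substrates, Km and kcat came from initial rates. […] For poor substrates, kcat came from complete hydrolysis time courses.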"}, "Alcaligenes faecalis [5]": {"system": "Alcaligenes faecalis", "assay": "Activity of Alcaligenes faecalis PER2 beta lactamase", "summary_of_the_method": "as §2"}}, "data": [{"smiles": "CC(=O)OCC1=C(C(=O)O)N2C(=O)[C@@H](NC(=O)Cc3cccs3)[C@H]2SC1", "note": "[CEPHALOTHIN]", "values": [{"measurement": "MIC", "setting": "Escherichia coli [1]", "result": 0.5, "unit": "µg/mL"}, {"measurement": "MIC", "setting": "Escherichia coli [2]", "result": "> 512", "unit": "µg/mL"}, {"measurement": "Activity", "setting": "[3]", "result": 100, "unit": "%"}, {"measurement": "MIC", "setting": "Citrobacter freundii", "result": 512, "unit": "µg/mL"}]}, {"smiles": "CC1(C)S[C@@H]2[C@H](NC(=O)Cc3ccccc3)C(=O)N2[C@H]1C(=O)O", "values": [{"measurement": "Activity", "setting": "[3]", "result": 18, "unit": "%"}]}, {"smiles": "C[C@H]1[C@H](NC(=O)/C(=N\\OC(C)(C)C(=O)O)c2csc(N)n2)C(=O)N1S(=O)(=O)O", "note": "[AZTREONAM]", "values": [{"measurement": "MIC", "setting": "Escherichia coli [1]", "result": "≤ 0.016", "unit": "µg/mL"}, {"measurement": "MIC", "setting": "Escherichia coli [2]", "result": 256, "unit": "µg/mL"}, {"measurement": "Ki", "setting": "PER-2 beta-lactamase", "result": 2000, "unit": "nM"}, {"measurement": "Activity", "setting": "[3]", "result": 18, "unit": "%"}, {"measurement": "MIC", "setting": "Citrobacter freundii", "result": 256, "unit": "µg/mL"}]}, {"smiles": "CC(C)(O/N=C(\\C(=O)N[C@@H]1C(=O)N2C(C(=O)[O-])=C(C[n+]3ccccc3)CS[C@H]12)c1csc(N)n1)C(=O)O", "note": "[CEFTAZIDIME]", "values": [{"measurement": "MIC", "setting": "Escherichia coli [1]", "result": "≤ 0.063", "unit": "µg/mL"}, {"measurement": "MIC", "setting": "Escherichia coli [2]", "result": "> 128", "unit": "µg/mL"}, {"measurement": "Activity", "setting": "[3]", "result": 64, "unit": "%"}, {"measurement": "MIC", "setting": "Citrobacter freundii", "result": 128, "unit": "µg/mL"}, {"measurement": "kcat/Km", "setting": "Alcaligenes faecalis [4]", "result": 30000, "unit": "M⁻¹ s⁻¹"}, {"measurement": "Km", "setting": "Alcaligenes faecalis [5]", "result": 806, "unit": "µM"}]}, {"smiles": "NC[C@H]1O[C@H](O[C@H]2[C@H](O)[C@@H](O[C@H]3O[C@H](CO)[C@@H](O)[C@H](N)[C@H]3O)[C@H](N)C[C@@H]2N)[C@H](O)[C@@H](O)[C@@H]1O", "note": "[KANAMYCIN]", "values": [{"measurement": "MIC", "setting": "Escherichia coli [1]", "result": "≤ 0.25", "unit": "µg/mL"}, {"measurement": "MIC", "setting": "Escherichia coli [2]", "result": "> 128", "unit": "µg/mL"}, {"measurement": "MIC", "setting": "Citrobacter freundii", "result": "> 128", "unit": "µg/mL"}]}, {"smiles": "O=C(Cc1cccs1)N[C@@H]1C(=O)N2C(C(=O)O)=C(/C=C/c3ccc([N+](=O)[O-])cc3[N+](=O)[O-])CS[C@H]12", "values": [{"measurement": "Activity", "setting": "[3]", "result": 224, "unit": "%"}]}, {"smiles": "CO/N=C(\\C(=O)N[C@@H]1C(=O)N2C(C(=O)O)=C(COC(N)=O)CS[C@H]12)c1ccco1", "values": [{"measurement": "Activity", "setting": "[3]", "result": 45, "unit": "%"}]}, {"smiles": "CO[C@@]1(NC(=O)Cc2cccs2)C(=O)N2C(C(=O)O)=C(COC(N)=O)CS[C@@H]21", "note": "[CEFOXITIN]", "values": [{"measurement": "MIC", "setting": "Escherichia coli [1]", "result": "≤ 0.063", "unit": "µg/mL"}, {"measurement": "MIC", "setting": "Escherichia coli [2]", "result": 0.125, "unit": "µg/mL"}, {"measurement": "Ki", "setting": "PER-2 beta-lactamase", "result": 140, "unit": "nM"}, {"measurement": "Activity", "setting": "[3]", "result": 18, "unit": "%"}, {"measurement": "MIC", "setting": "Citrobacter freundii", "result": 1, "unit": "µg/mL"}]}, {"smiles": "CCN1CCN(C(=O)N[C@@H](C(=O)N[C@@H]2C(=O)N3[C@@H]2SC(C)(C)[C@@H]3C(=O)O)c2ccccc2)C(=O)C1=O", "note": "[PIPERACILLIN]", "values": [{"measurement": "MIC", "setting": "Escherichia coli [1]", "result": 0.063, "unit": "µg/mL"}, {"measurement": "MIC", "setting": "Escherichia coli [2]", "result": 256, "unit": "µg/mL"}, {"measurement": "Ki", "setting": "PER-2 beta-lactamase", "result": 200, "unit": "nM"}, {"measurement": "Activity", "setting": "[3]", "result": 30, "unit": "%"}, {"measurement": "MIC", "setting": "Citrobacter freundii", "result": 256, "unit": "µg/mL"}]}]}
